Reference: paper PMC4462344 (Cancer Science, 2014)
Values joined by “and” are separate entries in the source; they are usually repeats but may differ in a detail not shown here. Identical values can stand only once. Marks after values point to notes of the source that are not given here.

Columns and labels:
Assay type in all cases: in vivo, Japanese CRPC patients
[1] = test system: castration-resistant prostate cancer; experiment: Efficacy: objective tumor response by RECIST
How it was run: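 Patients with measurable lesions were assessed for objective tumour response by RECIST. Dosing was once-daily oral abiraterone acetate (250, 500 or 1000 mg, the 1000 mg given 1 h premeal or 2 h postmeal) in 28-day cycles, with prednisone 5 mg twice daily added from cycle 1 day 8 onward.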

[2] = test system: dehydroepiandrosterone sulfate (DHEA-S); experiment: Pharmacodynamics: serum DHEA-S concentration
How it was run: (§1)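 Serum corticosterone, 11-deoxycorticosterone, testosterone and DHEA-S were measured at baseline and on days 2 and 8 of cycle 1. Abiraterone acetate was given orally once daily after an overnight fast, with no food for ≥1 h after dosing. It was given alone days 1–7, then with prednisone 5 mg twice daily. Results are summarised as change from baseline.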

11-deoxycorticosterone = experiment: Pharmacodynamics: serum 11-deoxycorticosterone concentration
How it was run: as §1

[3] = Plasma abiraterone acetate and abiraterone pharmacokinetics
How it was run: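 Venous blood was drawn at predose and 0.5–12 h after dosing on cycle 1 days 1, 7 and 15 (monotherapy days 1–7; prednisone 5 mg twice daily from day 8), plus 24-h and trough samples. Samples were taken on NaF, spun at 1300 g and 4°C for 10 min, and stored at −20°C. Assay was validated LC/MS/MS (LLOQ 0.220 ng/mL). Cmax, tmax and AUC24 came from non-compartmental analysis.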

corticosterone = experiment: Pharmacodynamics: serum corticosterone concentration
How it was run: as §1

testosterone = experiment: Pharmacodynamics: serum testosterone concentration
How it was run: as §1

[4] = test system: prostate-specific antigen (PSA); experiment: Efficacy: PSA response; conditions: for patients who achieved ≥50% PSA decline from baseline at one or more evaluation time points: entire treatment period; for mean percentage change from baseline in PSA levels: week 12
How it was run: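 Oral abiraterone acetate given once daily in 28-day cycles to chemotherapy-naïve patients on continued LHRH agonist or post-orchiectomy: monotherapy days 1–7 of cycle 1, then with prednisone 5 mg twice daily. PSA measured at screening and day 1 of each cycle. Response was a ≥50% fall from baseline confirmed to persist ≥4 weeks, per PCWG2.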

[5] = Cycle 1 Day 2, 1000 (+2 h) mg (n = 6)
[6] = Cycle 1 Day 2, 1000 (−1 h) mg (n = 6)
[7] = Cycle 1 Day 8, 1000 (+2 h) mg (n = 6)
[8] = Cycle 1 Day 8, 1000 (−1 h) mg (n = 6)

CC(=O)O[C@H]1CC[C@@]2(C)C(=CC[C@@H]3[C@@H]2CC[C@]2(C)C(c4cccnc4)=CC[C@@H]32)C1 [Abiraterone acetate]
patients in whom the disease had progressed (RECIST) ([1]; 250 mg): 1 patients
patients with stable disease (RECIST) ([1]; 250 mg): 1 patients
patients with partial response (RECIST) ([1]; 500 mg): 1 patients
patients with stable disease (RECIST) ([1]; 500 mg): 2 patients
patients in whom the disease had progressed (RECIST) ([1]; 1000 (+2 h) mg): 1 patients
patients with partial response (RECIST) ([1]; 1000 (−1 h) mg): 1 patients
patients with stable disease (RECIST) ([1]; 1000 (−1 h) mg): 2 patients
patients in whom the disease had progressed (RECIST) ([1]; all cohorts): 2 patients
patients with partial response (RECIST) ([1]; all cohorts): 2 patients
patients with stable disease (RECIST) ([1]; all cohorts): 5 patients
DHEA-S, mean (SD) change from baseline ([2]; Cycle 1 Day 2, 250 mg (n = 9)): −19.1 (13.49) ug/dL
DHEA-S, mean (SD) change from baseline ([2]; Cycle 1 Day 2, 500 mg (n = 6)): −28.3 (24.32) ug/dL
DHEA-S, mean (SD) change from baseline [2, 5]: −53.3 (34.14) ug/dL
DHEA-S, mean (SD) change from baseline [2, 6]: −59.7 (49.87) ug/dL
DHEA-S, mean (SD) change from baseline ([2]; Cycle 1 Day 8, 250 mg (n = 9)): −35.7 (25.51) ug/dL
DHEA-S, mean (SD) change from baseline ([2]; Cycle 1 Day 8, 500 mg (n = 6)): −38.5 (37.31) ug/dL
DHEA-S, mean (SD) change from baseline [2, 7]: −76.8 (54.02) ug/dL
DHEA-S, mean (SD) change from baseline [2, 8]: −95.3 (77.99) ug/dL
11-deoxycorticosterone, mean (SD) change from baseline (11-deoxycorticosterone; Cycle 1 Day 2, 250 mg (n = 8)): 22.9 (10.13) ^† ng/dL
11-deoxycorticosterone, mean (SD) change from baseline (11-deoxycorticosterone; Cycle 1 Day 2, 500 mg (n = 6)): 40.3 (16.79) ng/dL
11-deoxycorticosterone, mean (SD) change from baseline (11-deoxycorticosterone; [5]): 45.7 (61.09) ng/dL
11-deoxycorticosterone, mean (SD) change from baseline (11-deoxycorticosterone; [6]): 36.3 (17.22) ng/dL
11-deoxycorticosterone, mean (SD) change from baseline (11-deoxycorticosterone; Cycle 1 Day 8, 250 mg (n = 8)): 45.9 (13.35) ^† ng/dL
11-deoxycorticosterone, mean (SD) change from baseline (11-deoxycorticosterone; Cycle 1 Day 8, 500 mg (n = 6)): 78.8 (36.41) ng/dL
11-deoxycorticosterone, mean (SD) change from baseline (11-deoxycorticosterone; [7]): 112.3 (65.15) ng/dL
11-deoxycorticosterone, mean (SD) change from baseline (11-deoxycorticosterone; [8]): 79.2 (51.53) ng/dL
plasma AA concentrations ([3]; most plasma concentrations, all cohorts, LLOQ 0.220 ng/mL): below the quantification limit
Corticosterone, mean (SD) change from baseline (corticosterone; Cycle 1 Day 2, 250 mg (n = 9)): 1097.1 (687.41) ng/dL
Corticosterone, mean (SD) change from baseline (corticosterone; Cycle 1 Day 2, 500 mg (n = 6)): 2914.8 (1543.83) ng/dL
Corticosterone, mean (SD) change from baseline (corticosterone; [5]): 4227.3 (2814.68) ng/dL
Corticosterone, mean (SD) change from baseline (corticosterone; [6]): 1957.2 (1008.74) ng/dL
Corticosterone, mean (SD) change from baseline (corticosterone; Cycle 1 Day 8, 250 mg (n = 9)): 2015.2 (769.39) ng/dL
Corticosterone, mean (SD) change from baseline (corticosterone; Cycle 1 Day 8, 500 mg (n = 6)): 4086.5 (2478.82) ng/dL
Corticosterone, mean (SD) change from baseline (corticosterone; [7]): 6426.2 (2212.64) ng/dL
Corticosterone, mean (SD) change from baseline (corticosterone; [8]): 5147.8 (1642.75) ng/dL
Testosterone, mean (SD) change from baseline (testosterone; Cycle 1 Day 2, 250 mg (n = 9)): −3.6 (3.64) ng/dL
Testosterone, mean (SD) change from baseline (testosterone; Cycle 1 Day 2, 500 mg (n = 6)): −4.8 (3.06) ng/dL
Testosterone, mean (SD) change from baseline (testosterone; [5]): −7.5 (1.87) ng/dL
Testosterone, mean (SD) change from baseline (testosterone; [6]): −8.0 (3.22) ng/dL
Testosterone, mean (SD) change from baseline (testosterone; Cycle 1 Day 8, 250 mg (n = 9)): −6.2 (4.06) ng/dL
Testosterone, mean (SD) change from baseline (testosterone; Cycle 1 Day 8, 500 mg (n = 6)): −8.2 (3.82) ng/dL
Testosterone, mean (SD) change from baseline (testosterone; [7]): −9.2 (2.32) ng/dL
Testosterone, mean (SD) change from baseline (testosterone; [8]): −10.8 (6.21) ng/dL
mean change from baseline in testosterone levels, range over cohorts (testosterone; day 8 in cycle 1, 250-1000 mg): -10.8 to -6.2 ng/dL
PSA response rate ([4]; 250 mg cohort): 67%
PSA response rate ([4]; 500 mg cohort, listed as AA): 50%
PSA response rate ([4]; 1000 (+2 h) mg cohort, listed as AA): 83% and 83.3%
PSA response rate ([4]; 1000 (−1 h) mg cohort, listed as AA): 67% and 66.7%
patients with ≥50% PSA decline confirmed to be maintained for at least 4 weeks ([4]; all cohorts): 18/27
overall PSA response rate ([4]; all cohorts (N = 27), ≥50% decline maintained ≥4 weeks): 67%
patients from each dose-group with ≥50% PSA reduction ([4]; each dose-group): At least 3 patients
patients who achieved ≥50% PSA decline from baseline at one or more evaluation time points ([4]; 250 mg): 7 patients
patients who achieved ≥50% PSA decline from baseline at one or more evaluation time points ([4]; 500 mg): 3 patients
patients who achieved ≥50% PSA decline from baseline at one or more evaluation time points ([4]; 1000 (+2 h) mg): 5 patients
patients who achieved ≥50% PSA decline from baseline at one or more evaluation time points ([4]; 1000 (−1 h) mg): 5 patients
patients who achieved ≥50% PSA decline from baseline at one or more evaluation time points ([4]; all cohorts): 20/27
mean percentage change from baseline in PSA levels ([4]; 250 mg): −51.2%
mean percentage change from baseline in PSA levels ([4]; 500 mg): −29.1%
mean percentage change from baseline in PSA levels ([4]; 1000 mg (+2 h)): −37.6%
mean percentage change from baseline in PSA levels ([4]; 1000 mg (−1 h)): −60.4%

C[C@]12CC[C@H](O)CC1=CC[C@@H]1[C@@H]2CC[C@]2(C)C(c3cccnc3)=CC[C@@H]12 [abiraterone]
mean Cmax and AUC24 of abiraterone, 2 h postmeal versus 1 h premeal ([3]; 1000 mg cohort, overall): 3.1–6.0 times
abiraterone Cmax and AUC24, 2 h postmeal versus 1 h premeal ([3]; AA 1000 mg multiple doses): approximately threefold to sixfold
accumulation index for AUC24 of abiraterone ([3]; irrespective of dose): 1.40–1.69
accumulation index for Cmax of abiraterone ([3]; irrespective of dose): 1.31–1.74
time at which steady state of plasma abiraterone was reached ([3]; regardless of dose): ≤ 7 days
